NPY Y1 blocker = blocks the human neuropeptide Y Y1 receptor; HEK293-CNG Y1 cells, membrane potential fluorescence; NPY at EC95, then isoproterenol; inhibition, % at 3.6 µM; P25929; actives 1% (n = 200,000);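 active = inhibition above the campaign mean inhibition of all tested compounds plus 3 SD, cut at about 20% in these data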;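 note: 0% = DMSO wells given NPY plus isoproterenol and 100% = isoproterenol alone without NPY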
Target sequence (P25929 whole entry, looked up): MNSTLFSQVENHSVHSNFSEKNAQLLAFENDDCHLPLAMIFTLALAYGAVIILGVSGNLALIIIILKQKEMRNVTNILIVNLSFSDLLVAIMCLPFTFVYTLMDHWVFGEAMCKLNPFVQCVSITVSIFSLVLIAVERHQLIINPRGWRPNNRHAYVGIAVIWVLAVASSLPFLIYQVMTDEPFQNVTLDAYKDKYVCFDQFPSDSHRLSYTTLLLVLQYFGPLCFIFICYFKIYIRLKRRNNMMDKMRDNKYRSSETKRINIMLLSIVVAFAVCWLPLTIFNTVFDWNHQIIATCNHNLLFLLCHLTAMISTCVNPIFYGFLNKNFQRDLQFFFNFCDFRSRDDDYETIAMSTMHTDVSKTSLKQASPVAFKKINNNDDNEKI
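Material: HEK293 Y1/CNG channel cell line; also added: NPY (25 nM), isoproterenol (1 µM), Ro 20-1724 (25 µM); doses: one concentration, 3.6 µM, in 0.4% DMSO; schedule: compound incubation 1 h at room temperature, readout 45 min post-stimulation; technique: membrane potential fluorescence; measure: fluorescence ratio normalized to % inhibition between controls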
Hsp70 act = Hsp70 transcriptional activation, primary screen; HeLa Hsp70 promoter luciferase reporter, luminescence; scaled: vehicle 0, proteasome-inhibitor control 100%; activation, % at 10 µM; actives 0.04% (n = 200,000); AID 1203;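 active = activation above the mean across all tested compounds plus 3 SD, cutoff set per campaign, cut at about 5.5% in these data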;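 note: 100% = MG132 at 30 µM as the positive control and 0% = DMSO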
NPY1 pot ag = potentiates or activates human NPY-Y1 receptor | P25929 | activation, % at 3.6 µM | actives 0.37% (n = 220,000) | NPY-Y1 expressing cells, potentiator/agonist activation; in the data active = activation above about 33%, passing the limit was not always enough;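 note: cells stimulated with NPY at EC10 then isoproterenol at EC100; 0% = low agonist plus stimulus and 100% = saturating agonist plus stimulus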
NPY-Y2 antag = NPY-Y2 (human) receptor antagonism; P49146; NPY-Y2 expressing cells, antagonist mode; inhibition, % at 2.7 µM; actives 0.99% (n = 140,000); AID 793;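 note: 0% = vehicle with agonist challenge and 100% = reference antagonist with challenge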
NPY2 pot ag = potentiates or activates human NPY-Y2 receptor. P49146. cells expressing NPY-Y2, potentiator/agonist read-out. activation, % at 3.6 µM. actives 0.45% (n = 220,000). AID 1359; in the data active = activation above about 27%;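 note: cells stimulated with NPY near EC25 plus isoproterenol at EC100; 0% = vehicle plus submaximal agonist and 100% = vehicle plus saturating agonist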
Wee1 degr inh = blocks degradation of human Wee1 kinase | P30291 | HeLa Luc-Wee1K328M stability, luciferase luminescence; 100% = proteasome inhibitor MG132 effect | reporter increase, % at 5 µM | actives 1.2% (n = 220,000);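 active = activation above the mean of all tested compounds plus 3 SD, set per screening run, cut at about 8.8% in these data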;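 note: cells exposed to compound for 20 h before luminescence read; 0% = DMSO alone and 100% = MG132 at 30 µM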
NPY1 antag conf = human NPY-Y1 antagonism, confirmation. actives 21% (n = 1,200). shares compounds with NPY Y1 blocker. inhibition, % at 3.6 µM. HEK293-CNG NPY-Y1, membrane potential fluorescence, cAMP; NPY challenge against isoproterenol-raised cAMP; in the data active = inhibition above about 20%;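 note: 0% = vehicle with agonist plus stimulus and 100% = stimulus alone without agonist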
NPY-Y2 antag ct = human NPY-Y2 antagonism in NPY-Y1 counter-screen. shares compounds with NPY Y1 blocker. HEK293 NPY-Y2 CNG membrane potential fluorescence; cells given NPY, then isoproterenol. inhibition, % at 3.6 µM. actives 28% (n = 1,200);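 note: 0% = DMSO with agonist challenge and 100% = reference antagonist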
Active calls of the source: *; . = no result shown. The list is not random: actives were taken first. Their share in the collection is about 3%. Cut-off read from the data, not from the text of the source, unless noted: active = inhibition above about 17%; inactive = the rest.

SMILES	NPY Y1 blocker	Hsp70 act	NPY1 pot ag	NPY-Y2 antag	NPY2 pot ag	Wee1 degr inh	NPY1 antag conf	NPY-Y2 antag ct
CCCC(C(=O)NC1CCCC1)N(CC1CCCO1)C(=O)c1snc(C(N)=O)c1N (stereo not given)	-0.1	-0.3	-8.4	0.8	6.5	-4.0	.	.
Cc1cccc(Oc2ncnc3onc(C)c23)c1C	2.4	0.1	12.4	0.0	-0.8	-0.5	.	.
Cc1ccc(-n2cccn2)c(CN2CCCC(C(=O)c3sccc3C)C2)c1 (stereo not given)	72.2*	0.5	-39.2	.	-68.5	6.6	32.0*	37.8*
CCCOc1ccc(S(=O)(=O)NCc2ccc(OC)cc2)cc1	28.2*	-0.3	-42.7	9.3	-42.4	21.9*	8.8	12.0
COc1ccccc1CNc1ccc(CNc2ncn[nH]2)cc1	-1.3	-0.2	6.4	.	-2.7	1.3	.	.
COc1ccc(C(=O)Nc2ccc(-c3ccc(C)o3)cc2)cc1S(=O)(=O)N1CCOCC1	20.2*	-0.2	22.9	-0.2	15.2	-0.5	15.8	14.0
CCOC(=O)c1c(CNCCN(CC)CC)n(C)c2cc(Br)c(OC)cc12	26.8*	-0.4	-17.5	12.8	-26.9	0.5	11.4	15.2
c1ccc(CNc2nc(N3CCN(Cc4ccccc4)CC3)nc3ccccc23)cc1	.	.	24.1	.	13.6	-1.4	.	.
Cc1ccc(OCC(=O)Nc2sc3c(c2C#N)CC(C)(C)NC3(C)C)cc1	22.3*	-0.4	-37.8	.	-24.4	2.3	13.5	6.4
Cc1cc(C)n(-c2ccc(C(=O)Nc3ccccc3N3CCOCC3)cc2)n1	-3.8	-0.4	-9.2	2.2	-10.5	7.5	.	.
Cc1cc(OCC(=O)N2CCc3ccccc3C2)c2c(-c3ccccc3)cc(=O)oc2c1	20.8*	-0.2	-0.2	13.3	-21.7	0.9	13.1	10.7
COc1cccc(C(=O)C2CCCN(Cc3cccn3-c3ccccn3)C2)c1 (stereo not given)	37.4*	-0.3	-46.3	.	-37.4	5.4	34.8*	29.9*
COc1ccc(CN2CCCC(CNC(=O)c3ccc(F)cc3)C2)c(C)c1C (stereo not given)	15.1	-0.2	-8.9	.	-30.5	0.9	.	.
COc1ccc(-c2nc3ccccn3c2CN2CCN(c3ccccc3F)CC2)cc1	30.0*	-0.2	-71.4	.	-5.7	-1.6	26.6*	20.7*
CO/N=C\C(=N\Nc1ccc(OC)cc1)C(=O)c1ccccc1	23.3*	-0.2	-63.2	10.8	-22.9	2.9	6.5	8.6
Cc1cc(N/C=C\c2nnnn2-c2ccccc2)no1	-2.5	0.2	-9.4	-0.2	-4.6	-1.0	.	.
OC(COc1ccc2c(c1)CCC2)CN1CCN(c2ccccc2F)CC1 (stereo not given)	26.0*	-0.2	-24.8	9.9	-29.8	0.4	12.5	15.7
CCOc1cccc2sc(N(CCN(CC)CC)C(=O)c3ccc(S(=O)(=O)N4CCCCC4)cc3)nc12	25.7*	-0.2	-4.9	.	-6.6	2.2	3.5	4.6
Cc1cc(C)c(CN2CCN(Cc3ccc(C)o3)C(CCO)C2)c(-n2cccn2)c1 (stereo not given)	28.7*	-0.3	-9.3	.	-19.2	0.8	7.5	7.1
Cc1c(Cl)cccc1N(Cc1ccc(C(=O)O)cc1)S(=O)(=O)c1ccccc1	10.1	-0.3	5.3	.	4.5	-0.3	.	.
O=S(=O)(c1ccc(F)cc1)N1CCN(Cc2ccccn2)CC1	-5.2	-0.1	21.6	.	6.9	-3.6	.	.
O=C(CSc1nnc(Cc2cccs2)n1CCc1ccccc1)N1CCCc2ccccc21	22.0*	-0.2	-18.4	13.0	-18.8	-2.2	6.6	6.1
O=Cc1cn(-c2ccccc2)nc1-c1cc2cc(O)ccc2oc1=O	21.6*	-0.2	-54.1	11.0	-22.0	0.5	19.2	14.2
Clc1ccc(-c2nc3ccccn3c2CN2CCOCC2)cc1	7.0	-0.1	-40.5	7.2	-1.9	1.2	.	.
CC(C)Oc1cccc(C(=O)C2CCCN(Cc3cccn3-c3ccccn3)C2)c1 (stereo not given)	48.9*	-0.1	-57.5	.	-22.1	-2.2	44.0*	39.7*
SMILES	NPY Y1 blocker	Hsp70 act	NPY1 pot ag	NPY-Y2 antag	NPY2 pot ag	Wee1 degr inh	NPY1 antag conf	NPY-Y2 antag ct
O=C(NCCc1ccccn1)C(F)(F)C(F)(F)C(F)(F)C(F)(F)C(F)(F)C(F)(F)C(F)(F)C(F)F	7.9	-0.4	1.9	2.7	11.5	0.0	.	.
O=C(C[n+]1cc(-c2ccccc2)n2c1CCCCC2)c1ccc(Cl)cc1	36.8*	-0.1	-55.6	16.2	-12.3	-0.8	25.2*	21.8*
COc1cccc(NC(=O)C(c2ccccc2)N2CCNC(=O)C2)c1 (stereo not given)	4.2	0.1	-5.9	.	-7.9	1.0	.	.
NC(=O)/C(=C/c1ccco1)C(N)=S	.	.	3.4	.	-12.4	3.7	.	.
N#CCC(=O)N/N=C/c1ccc(Sc2nc3ccccc3s2)o1	5.5	-0.2	6.2	-1.6	-3.6	5.2	.	.
CCOC(=O)c1c(NC(=S)NCC2CCCO2)sc(C)c1C (stereo not given)	2.3	-0.2	7.0	.	2.1	0.3	.	.
CC1Cc2ccccc2N1C(=O)CSc1nnnn1C(C)C (stereo not given)	-3.6	-0.5	12.5	1.1	10.1	-1.1	.	.
COc1ccc(N2CCN(C(=O)Cn3nnc(-c4ccccc4N)n3)CC2)cc1	0.3	-0.1	0.1	.	-5.9	0.0	.	.
c1ccc2c(c1)CC/C2=N/Nc1nc2ccccc2[nH]1	26.4*	0.9	-36.9	.	-11.0	4.6	20.4*	20.8*
Cc1ccc(N/C(C(Cl)=C(Cl)Cl)=C(/Cl)[N+](=O)[O-])c(C)c1	5.3	-0.2	-29.2	3.5	6.1	-0.4	.	.
NS(=O)(=O)c1ccc(CCNC(=O)CSc2nc3ccsc3c(=O)n2C2CC2)cc1	-3.3	-0.3	-13.0	2.7	2.7	0.3	.	.
O=C(O)CCCC(=O)N1CCCC1	-0.4	-0.1	18.5	.	-3.8	1.2	.	.
O=C(COc1ccc(Cl)cc1)Nc1nnc(-c2ccco2)o1	2.3	-0.2	5.5	.	-11.6	1.3	.	.
CN(C)CCn1c(=N)n(CC(O)c2ccc(Cl)c(Cl)c2)c2ccccc21 (stereo not given)	22.7*	0.2	-15.9	.	-32.9	-1.5	15.6	29.4*
Cc1nc(COc2ccccc2Cl)sc1-c1ccnc(N)n1	.	.	7.8	.	-3.9	-1.3	.	.

Source: PubChem BioAssay (The Scripps Research Institute Molecular Screening Center)
